# Data as given in publication PMC8204096 (Clinical & Translational Immunology, 2021).
# Read-outs that look alike come from different tables or passages of the source.
# How the values were obtained:
# [1] = system: B cells in human whole blood; test: Anti-IgD-induced B-cell activation; format: cell-based; details: read-out: IC50, B-cell activation in whole blood, stimulated cells
# [2] = system: B cells in whole blood of dosed healthy individuals; test: Phase 1; format: in vivo, human
# Method in brief: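 Heparinised whole blood from trial participants (test compound or placebo, BID) was stimulated with 0.1 μg mL−1 dextran-conjugated anti-IgD (IA6-2) for 18–24 h at 37°C/5% CO2. Samples were stained for CD19 and CD69, RBC-lysed and fixed. CD69 on CD19+, CD27− and CD27+ B cells was standardised with MESF beads. Inhibition was calculated relative to pre-dose samples.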
# [3] = target: BTK (Mus musculus, UniProt P35991); test: in vivo
# [4] = system: purified human B cells; test: Human B-cell proliferation; format: cell-based; details: 100 nM added at time of activation; TLR9 or anti-IgM/CD40L with IL-4 or IL-21
# Method in brief: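 Healthy-donor B cells were enriched untouched and labelled with CFSE. Stimuli were CpG ODN 2006, or F(ab′)2 anti-IgM (1 µg mL−1), or anti-IgM/MEGACD40L (1 μg mL−1) with IL-4 or IL-21 (each 20 ng mL−1). Cells were cultured with or without 100 nm test compound in serum-free X-VIVO 10 for 3–5 days, then analysed by flow cytometry.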
# [5] = system: mouse splenic B cells and OTII CD4+ T cells; test: BCR-mediated antigen presentation to T cells; format: cell-based; details: read-out: IC50, BCR-mediated antigen presentation to OVA323-339-specific T cells (T-cell proliferation)
# [6] = system: CD19+ B cells from human PBMCs; test: Antigen-independent B-cell activation by anti-CD3/anti-CD28-activated T cells; format: cell-based
# Method in brief: (§1)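 Human PBMCs were pre-treated for 30 min with titrating concentrations of test compound. They were then stimulated overnight at 37°C with soluble anti-CD28 (CD28.2, 5 μg mL−1) and plate-bound anti-CD3 (HIT3a, 0.5 µg mL−1). CD69 on CD4+ and CD8+ T cells and on CD19+ B cells was measured by flow cytometry.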
# [7] = system: NP-specific IgM antibody titres; test: NP-Ficoll T cell-independent; format: in vivo; details: mouse, oral BID for 10 days
# [8] = system: basophils in human whole blood; test: FcεR-mediated basophil degranulation; format: cell-based; details: read-out: IC50, anti-IgE-mediated basophil degranulation (CD63)
# [9] = system: CD19+ B cells from human PBMC; test: Anti-IgD-induced B-cell activation; format: cell-based; details: read-out: IC50, CD69 induction on B cells
# Method in brief: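 PBMCs from healthy donors were isolated by density gradient. They were incubated for 30 min with titrating concentrations of test compound or DMSO, then stimulated overnight at 37°C with rabbit F(ab′)2 anti-human IgD (5 μg mL−1). After Fc block and staining for 30 min on ice, the frequency of CD69+ cells among CD19+ B cells was measured by flow cytometry.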
# [10] = system: B cells in mouse whole blood; test: Anti-IgD-induced B-cell activation; format: cell-based; details: read-out: IC50, CD62L downregulation on B cells
# [11] = system: B220+ mouse splenic B cells; test: Anti-IgM-induced B-cell activation; format: cell-based; details: read-out: IC50, CD69 induction on B cells
# Method in brief: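 Splenic B cells were bead-isolated from OTII mice and pre-treated with test compound for 30 min at 37°C. They were incubated on ice with biotinylated goat F(ab′)2 anti-mouse IgM (10 μg mL−1, 15 min), then OVA-conjugated anti-biotin (10 min), with compound present throughout. They were co-cultured with dye-labelled CD4+ T cells for 72 h at 37°C. The frequency of CD69+ B220+ B cells was measured by flow cytometry.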
# [12] = system: splenic germinal center B cells; test: Sheep red blood cell thymus-dependent immunisation model; format: in vivo; details: mouse, 8 days BID, all doses tested
# Method in brief: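 Mice were dosed orally BID at 10 mL kg−1 with test compound or vehicle from day 1 to day 9. On day 2 they received washed sheep red blood cells i.p. (2 × 10⁹ cells). Spleens were collected on day 9, 3 h after the last dose. Germinal centre B cells (CD3−CD19+B220+CD38lowGL7+CD95+) were enumerated by flow cytometry, with 8–20 mice per group.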
# [13] = system: CD4+ and CD8+ T cells from human PBMCs; test: Anti-CD3/anti-CD28-mediated T-cell activation counter-screen; format: cell-based; details: anti-CD3 and anti-CD28 overnight, concentrations up to 10 μM
# Method in brief: as §1
# [14] = Homo sapiens, B-cell, read-out: average (± SD) CD69 inhibition at 24 h post-last dose
# [15] = Homo sapiens, B-cell, read-out: pre-dose average CD69 inhibition in naïve B cells
# BTK, sequence (P35991 whole entry): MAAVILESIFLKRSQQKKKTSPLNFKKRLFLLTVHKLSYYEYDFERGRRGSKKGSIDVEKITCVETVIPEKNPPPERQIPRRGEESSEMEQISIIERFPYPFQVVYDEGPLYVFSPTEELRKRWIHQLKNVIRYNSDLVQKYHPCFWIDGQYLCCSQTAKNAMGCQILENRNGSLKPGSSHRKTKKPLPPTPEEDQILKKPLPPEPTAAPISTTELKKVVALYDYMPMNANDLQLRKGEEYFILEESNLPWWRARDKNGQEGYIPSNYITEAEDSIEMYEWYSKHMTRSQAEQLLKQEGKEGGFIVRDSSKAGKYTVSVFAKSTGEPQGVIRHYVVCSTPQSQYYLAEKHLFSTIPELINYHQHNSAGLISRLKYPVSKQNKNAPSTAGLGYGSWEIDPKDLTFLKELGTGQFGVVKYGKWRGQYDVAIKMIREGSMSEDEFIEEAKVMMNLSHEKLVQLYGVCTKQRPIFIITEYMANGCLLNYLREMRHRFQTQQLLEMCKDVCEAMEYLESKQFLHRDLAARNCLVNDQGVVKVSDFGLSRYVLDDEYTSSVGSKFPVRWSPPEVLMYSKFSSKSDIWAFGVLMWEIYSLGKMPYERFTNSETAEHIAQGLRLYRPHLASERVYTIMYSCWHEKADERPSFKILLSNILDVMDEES
IC50 [1],IC50 [3],IC50 [8],IC50 [10],IC50 [11],frequency of total splenic B cells [12],SMILES,"inhibition of CD69 upregulation in naïve B cells ([2]; 50 mg BID, 1 and 2 h post-dosing)","inhibition at 50 mg [2, 14]","inhibition at 150 mg [2, 14]","inhibition at 300 mg [2, 14]","inhibition at 150 mg [2, 15]","inhibition at 300 mg [2, 15]",effect on B-cell proliferative responses [4],IC50 [5],"inhibition of T cell-dependent, antigen-independent B-cell activation (CD69) [6]",ED50 for NP-specific IgM antibody titres [7],IC50 [9],inhibition of CD4+ or CD8+ T-cell activation (CD69) [13]
3500 nM,,,,,,Cc1cc(-c2ccnc(Nc3cnn(C)c3)n2)ccc1CNC(=O)N1CC(OC(C)C)C1 [BIIB068],,,,,,,,,,,,
,3.1 nM,106 nM,40 ± 24 nM,16 ± 11 nM,unchanged,Cn1cc(Nc2nccc(-c3ccc4c(c3)CN(C3COC3)CC[C@H]4NC(=O)c3cn(C(C)(C)C)nn3)n2)cn1 [BIIB091],complete,-5.8%,19%,-2.8%,≥ 90%,≥ 90%,potently blocked,22 ± 8 nM,did not inhibit,1.95 mg/kg,5.4 ± 0.5 nM,did not inhibit
